Experimental data gathered from unrelated publications.
Lines come from different studies, so protocols differ.
Sample: Caco-2

SMILES | setting | quantity | value
CN(C)C(=O)c1cc2cnc(Nc3ccc(N4CCNCC4)cn3)nc2n1C1CCCC1 | – | Papp | 1.83 ×10⁻⁶ cm/s
Nc1nc2c(ncn2COCCO)c(=O)[nH]1 | 10 µM, 2 h, pH 7.4 | Papp B→A | 0.756 ×10⁻⁶ cm/s
C[C@@H]1O[C@@H](OC[C@H]2O[C@@H](Oc3c(-c4ccc(O)c(O)c4)oc4cc(O)cc(O)c4c3=O)[C@H](O)[C@@H](O)[C@@H]2O)[C@H](O)[C@H](O)[C@H]1O | 1 mg/mL, pH 7.4 | Papp | 24.5 ×10⁻⁶ cm/s
CC(C)(/C=C(\C#N)C(=O)N1CCC[C@@H](n2nc(-c3ccc(Oc4ccccc4)cc3F)c3c(N)ncnc32)C1)N1CCN(C2COC2)CC1 | 1 µM | Papp | 1.7 ×10⁻⁶ cm/s
CCOC(=O)[C@@]12C[C@@H]1[C@@H](n1ccc3c(NC)nc(C#Cc4ccc(Cl)s4)nc31)[C@H](O)[C@@H]2O | 10 µM, 2 h, pH 7.4 | Papp B→A | 22.2 ×10⁻⁶ cm/s
CC1=C2C(=O)O[C@@H](c3ccoc3)[C@]2(C)CCC1 | 1 mg/mL, 4 h, pH 7.4 | Papp | > 10 ×10⁻⁶ cm/s
N#C[C@H](C[C@@H]1CCCNC1=O)NC(=O)[C@H](CC1CC1)NC(=O)c1cc2cccc(Cl)c2[nH]1 | – | Papp | 0.36 ×10⁻⁶ cm/s
Cn1c(S)nc2c1c(=O)n(Cc1ccccc1)c(=O)n2C | 10 µM, 2 h | Papp B→A | 30.5 ×10⁻⁶ cm/s
CC(C)NCC(O)COc1cccc2ccccc12 (stereo not shown) | – | Papp | 20 ×10⁻⁶ cm/s
CCn1c(=O)c2c(nc(S)n2C)n(C)c1=O | 10 µM, 2 h | Papp B→A | 7 ×10⁻⁶ cm/s
O=c1c(O)c(-c2ccc(O)cc2)oc2cc(O)cc(O)c12 | 1 mg/mL, pH 7.4 | Papp | 1.17 ×10⁻⁶ cm/s
CNC(=C[N+](=O)[O-])NCCSCc1ccc(CN(C)C)o1 | – | Papp B→A | 2 ×10⁻⁶ cm/s
CO[C@@H](C[C@H]1C(C)=CC[C@@H]2[C@]3(C)C[C@H](O[C@@H]4O[C@@H](C)[C@H](OC(=O)c5cccc(O)c5)[C@@H](O[C@@H]5O[C@H](CO)[C@@H](O)[C@H](O)[C@H]5NC(C)=O)[C@H]4O)[C@@H](O)C(C)(C)[C@H]3CC[C@]21C)[C@H](N)C(=O)O.O=C(O)C(F)(F)F | 5 µM, 1 h | Papp B→A | 0.05 ×10⁻⁶ cm/s
COc1cccc2c(-c3ccccc3)cc(-c3ccc(-c4ccc(C(=O)O)cc4)[nH]3)nc12 | – | Papp B→A | 7.44 ×10⁻⁶ cm/s
Nc1cc(N2CCCCC2)nc(N)[n+]1[O-] | 10 µM, 2 h, pH 7.4 | Papp B→A | 7.19 ×10⁻⁶ cm/s
CCN1C(=O)N(c2c(F)c(OC)cc(OC)c2F)Cc2cnc3[nH]c(CN4CCOCC4)cc3c21 | 50 µM | Papp | 11 ×10⁻⁶ cm/s
